{"source": "paper PMC4301979", "about": "(Nature chemical biology, 2015)", "key": {"ABHD16A [1]": {"target": "T1, ABHD16A (Homo sapiens, UniProt O95870)", "T1 sequence (O95870 1-558)": "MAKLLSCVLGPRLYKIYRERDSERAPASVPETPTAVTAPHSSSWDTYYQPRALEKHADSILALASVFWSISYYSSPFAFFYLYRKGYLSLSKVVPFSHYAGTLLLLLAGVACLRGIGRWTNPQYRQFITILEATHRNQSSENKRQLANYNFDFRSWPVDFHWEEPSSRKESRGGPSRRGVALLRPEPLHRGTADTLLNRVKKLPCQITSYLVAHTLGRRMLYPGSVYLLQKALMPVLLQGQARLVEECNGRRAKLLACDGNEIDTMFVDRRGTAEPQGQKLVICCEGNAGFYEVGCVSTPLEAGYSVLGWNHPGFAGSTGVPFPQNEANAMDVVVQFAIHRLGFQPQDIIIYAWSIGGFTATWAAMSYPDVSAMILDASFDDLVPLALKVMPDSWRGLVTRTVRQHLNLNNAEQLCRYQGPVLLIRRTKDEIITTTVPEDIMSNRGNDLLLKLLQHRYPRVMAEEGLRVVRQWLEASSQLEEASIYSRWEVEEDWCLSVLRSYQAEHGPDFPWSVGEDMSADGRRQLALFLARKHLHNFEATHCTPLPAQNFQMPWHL", "experiment": "PS substrate", "type": "biochemical", "settings": "95% interval for the reported IC50 value, human ABHD16A PS lipase activity"}, "ABHD16A [2]": {"target": "T1, ABHD16A", "experiment": "biochemical", "type": "binding"}, "mouse ABHD16A": {"target": "T2, mouse ABHD16A (Mus musculus, UniProt Q9Z1Q2)", "T2 sequence (Q9Z1Q2 1-558)": "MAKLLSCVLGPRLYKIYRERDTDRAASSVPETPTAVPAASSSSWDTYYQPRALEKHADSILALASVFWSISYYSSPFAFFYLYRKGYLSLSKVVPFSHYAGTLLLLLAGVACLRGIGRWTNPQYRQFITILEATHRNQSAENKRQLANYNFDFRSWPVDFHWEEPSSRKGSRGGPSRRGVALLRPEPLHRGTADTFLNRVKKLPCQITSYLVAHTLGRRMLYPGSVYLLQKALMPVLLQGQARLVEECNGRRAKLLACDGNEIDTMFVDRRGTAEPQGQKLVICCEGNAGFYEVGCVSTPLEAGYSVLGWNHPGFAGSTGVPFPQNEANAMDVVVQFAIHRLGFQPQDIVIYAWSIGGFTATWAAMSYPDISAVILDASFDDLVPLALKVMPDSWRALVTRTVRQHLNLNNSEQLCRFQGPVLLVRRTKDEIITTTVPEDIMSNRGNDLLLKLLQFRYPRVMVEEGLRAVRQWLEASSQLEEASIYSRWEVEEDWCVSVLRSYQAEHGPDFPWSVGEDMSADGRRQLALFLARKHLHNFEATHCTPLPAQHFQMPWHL", "experiment": "competitive gel-based ABPP, mouse ABHD16A-transfected HEK293T proteome", "type": "binding"}, "ABHD16A [3]": {"target": "T1, ABHD16A", "experiment": "competitive gel-based ABPP, K562 cells treated in situ", "type": "cell-based", "settings": "in situ IC50 for ABHD16A, 4 h treatment, 37 °C"}, "ABHD16A [4]": {"target": "T1, ABHD16A", "experiment": "ABPP-SILAC of serine hydrolase activities in COLO205 cells treated in situ", "type": "cell-based", "settings": "1 μM, 4 h, 37 °C"}, "[5]": {"test_system": "additional off-targets (serine hydrolase activities)", "experiment": "ABPP-SILAC of serine hydrolase activities in COLO205 cells treated in situ", "type": "cell-based, human", "settings": "1 μM, 4 h, 37 °C"}, "COLO205 cells": {"test_system": "COLO205 cells", "experiment": "LC-MS-based lipid profiling of treated cells", "type": "cell-based, human", "settings": "COLO205, 1 μM, 4 h", "summary_of_the_method": "(§1)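 Cells grown in RPMI 1640 with 10% FCS and penicillin-streptomycin. 3 x 10^6 cells washed, then exposed to test compound (1 μM) or DMSO for 4 h at 37 °C, 5% CO2, in serum-free, phenol red-free RPMI. Media and cells extracted with 2:1 CHCl3:MeOH plus internal standards. Lipids quantified by LC-MS MRM (ESI) as peak area versus unnatural internal standard, normalized to cell number.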"}, "[6]": {"test_system": "PS lipase activity of human LCLs", "experiment": "PS lipase activity of membrane proteomes of lymphoblast cell lines", "type": "biochemical", "settings": "1 µM, 30 min, 37 °C; all LCL samples", "summary_of_the_method": "(§2)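 Membrane proteome (20 μg) incubated with 100 μM lipid substrate in PBS (100 μL), shaking, […] for 30 min. Quenched with 2:1 CHCl3:MeOH and internal standard, then extracted twice. Product quantified by LC-QTOF-MS, ESI negative mode, as peak area relative to internal standard. Non-enzymatic rate from heat-denatured proteome (95 °C, 15 min) subtracted.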"}, "[7]": {"test_system": "human lymphoblast cell lines (LCLs)", "experiment": "targeted LC-MS analysis of lyso-PS in LCLs", "type": "cell-based", "settings": "1 μM, 4 h", "summary_of_the_method": "as §1"}, "ABHD16A [8]": {"target": "T1, ABHD16A", "experiment": "gel-based ABPP of LCLs treated in situ", "type": "cell-based", "settings": "1 µM, 4 h in situ"}, "[9]": {"test_system": "PS lipase activity of mouse peritoneal macrophages", "experiment": "PS lipase activity of membrane proteomes of peritoneal macrophages", "type": "biochemical", "settings": "vehicle- and LPS-stimulated macrophages; 1 µM, 30 min, 37 °C", "summary_of_the_method": "as §2"}, "[10]": {"test_system": "thioglycollate-elicited mouse peritoneal macrophages", "experiment": "cellular and secreted lyso-PS of thioglycollate-elicited peritoneal macrophages", "type": "cell-based", "settings": "4 h", "summary_of_the_method": "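Thioglycollate-elicited peritoneal macrophages from wild-type, ABHD12−/− or ABHD16A−/− mice. 2 x 10^6 cells plated and adhered 2 h at 37 °C. Washed, then test compound (1 μM) or DMSO given for 4 h in serum-free, phenol red-free RPMI. LPS 5 μg/mL in PBS for 7 h. Media (4 mL) and cells extracted with CHCl3:MeOH. Lipids quantified by LC-MS MRM against internal standards, normalized to cell number.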"}, "[11]": {"test_system": "thioglycollate-elicited mouse peritoneal macrophages", "experiment": "secreted cytokines of thioglycollate-elicited peritoneal macrophages", "type": "cell-based", "settings": "4 h", "summary_of_the_method": "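Peritoneal macrophages elicited by thioglycollate from wild-type, ABHD12−/− or ABHD16A−/− mice. 2 x 10^6 cells allowed to adhere 2 h, then washed. Test compound (1 μM) or DMSO applied for 4 h in serum-free, phenol red-free RPMI, then LPS (5 μg/mL, 7 h, in PBS). Cytokines measured in 0.5 mL harvested medium by mouse single-analyte ELISA.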"}, "ABHD12": {"test_system": "ABHD12", "settings": "read-out: IC50, competitive ABPP; brain serine hydrolases; cited from earlier work"}, "ABHD16A/BAT5": {"test_system": "ABHD16A/BAT5", "settings": "read-out: IC50, competitive ABPP; uncharacterized 60 kDa membrane enzyme tentatively identified as ABHD16A/BAT5; cited from earlier work"}, "[12]": {"target": "T3, ABHD16A (WT and S355A mutant) (Homo sapiens, UniProt O95870)", "T3 sequence (O95870 1-558)": "T1 sequence (O95870 1-558)", "experiment": "activity-dependent labeling of ABHD16A in transfected HEK293T cell lysates", "type": "binding", "settings": "0.2 µM, 30 min, 37 °C"}, "[13]": {"settings": "ABHD12−/− macrophages, pre-treatment 1 μM"}, "[14]": {"settings": "ABHD16A−/− macrophages, basal or LPS stimulation, 1 µM"}, "[15]": {"settings": "wild-type macrophages, pre-treatment 1 μM, LPS 5 μg/mL, 7 h"}}}
{"smiles": "CCCCCCCCCCCCCC1OC(=O)/C1=C\\CCCCC(N)=O", "note": "(centres unmarked) [KC01]", "values": [{"measurement": "IC50", "setting": "ABHD16A [1]", "value": "69 to 105", "unit": "nM"}, {"measurement": "IC50", "setting": "ABHD16A [2]", "value": "200 to 500", "unit": "nM"}, {"measurement": "IC50", "setting": "mouse ABHD16A", "value": "200 to 500", "unit": "nM"}, {"measurement": "IC50", "setting": "ABHD16A [3]", "value": "~300", "unit": "nM"}, {"measurement": "light:heavy ratio for ABHD16A (ABPP-SILAC)", "setting": "ABHD16A [4]", "value": 0.02}, {"measurement": "partial inhibition of a handful of additional off-targets (ABPP-SILAC)", "setting": "[5]", "value": "50–80%"}, {"measurement": "cellular lyso-PSs versus DMSO-treated control cells", "setting": "COLO205 cells", "value": "significant reductions"}, {"measurement": "other lipids (PSs, PCs, PEs, lyso-PCs, lyso-PEs, MAGs)", "setting": "COLO205 cells", "value": "No changes"}, {"measurement": "secreted lyso-PSs (18:1 and 18:0)", "setting": "COLO205 cells; serum-free media", "value": "decreased"}, {"measurement": "PS lipase activity of LCL membrane proteomes", "setting": "[6]", "value": "inhibited"}, {"measurement": "secreted lyso-PSs of the ABHD12-null LCL", "setting": "[7]; PHARC subject-derived LCL", "value": "significantly lowered"}, {"measurement": "cellular lyso-PSs of LCLs", "setting": "[7]; all LCLs", "value": "decreased cellular lyso-PSs"}, {"measurement": "inhibition of ABHD16A in LCLs by gel-based ABPP", "setting": "ABHD16A [8]", "value": "confirmed inhibition"}, {"measurement": "PS lipase activity of macrophage membrane proteomes", "setting": "[9]", "value": "blocked"}, {"measurement": "LPS-induced increases in lyso-PSs", "setting": "[10]; [13]", "value": "blocked"}, {"measurement": "cellular or secreted lyso-PS and other measured lipids", "setting": "[10]; [14]", "value": "no changes"}, {"measurement": "basal and LPS-induced increases in cellular and secreted lyso-PSs", "setting": "[10]; [15]", "value": "reduced"}, {"measurement": "LPS-induced increases in cytokine secretion", "setting": "[11]; [13]", "value": "blocked"}, {"measurement": "secreted proinflammatory cytokines (IL-6 and TNF-α)", "setting": "[11]; [14]", "value": "no changes"}, {"measurement": "LPS-induced cytokine release", "setting": "[11]; [15]", "value": "significantly blunted"}]}
{"smiles": "CCCCCCCCCCC[C@@H](C[C@@H]1OC(=O)[C@H]1CCCCCC)OC(=O)[C@H](CC(C)C)NC=O", "note": "[THL, tetrahydrolipstatin]", "values": [{"measurement": "IC50", "setting": "ABHD12", "value": "~100", "unit": "nM"}, {"measurement": "IC50", "setting": "ABHD16A/BAT5", "value": "~100", "unit": "nM"}]}
{"smiles": "CCCCCCCCCCCCCC1OC(=O)/C1=C\\CCCC(=O)NCCCCCNC(=O)c1ccc(-c2c3ccc(=[N+](C)C)cc-3oc3cc(N(C)C)ccc23)c(C(=O)[O-])c1", "note": "(centres unmarked) [WHP01]", "values": [{"measurement": "labeling of ABHD16A by fluorescent probe", "setting": "[12]", "value": "labeled WT-ABHD16A but not the catalytic serine S355A mutant"}]}
